The values below come from ChEMBL document CHEMBL3600342, “Fragment-Based Drug Discovery Targeting Inhibitor of Apoptosis Proteins: Discovery of a Non-Alanine Lead Series with Dual Activity Against cIAP1 and XIAP” (J Med Chem, 2015).

Series [1] has as its target T1, E3 ubiquitin-protein ligase XIAP (Homo sapiens, UniProt P98170). The series is described as follows: Antagonist activity at XIAP-BIR3 domain (unknown origin) assessed as inhibition of interaction with SMAC at 1 mM by fluorescence polarization assay relative to control.
Series [2] concerns the target T1, E3 ubiquitin-protein ligase XIAP. The series is described as follows: Antagonist activity at XIAP-BIR3 domain (unknown origin) assessed as inhibition of interaction with SMAC at 1000 uM by fluorescence polarization assay relative to control. Background: Fluorescence polarisation rises when a labelled molecule tumbles more slowly, as on binding a larger partner.

For series [3] the target is unchanged. The series is described as follows: Antagonist activity at XIAP-BIR3 domain (unknown origin) assessed as inhibition of interaction with SMAC at 495 uM by fluorescence polarization assay relative to control.
Series [4] has the same target. The series is described as follows: Antagonist activity at XIAP-BIR3 domain (unknown origin) assessed as inhibition of interaction with SMAC at 5 mM by fluorescence polarization assay relative to control. A digest of the protocol:
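Competitive FP binding of a SMAC-derived fluorescent tracer, AbuRPFK(5&6FAM)-amide (5 nM), to XIAP-BIR3 (20 nM). Compound was tested at 5 mM and equilibrated at room temperature. Polarization was read at ex 485/em 538 nm and reported as percent inhibition, mean of at least two runs.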

In series [5] the target is Baculoviral IAP repeat-containing protein 2 (Homo sapiens) (UniProt Q13490). The series is described as follows: Antagonist activity at cIAP1-BIR3 domain (unknown origin) assessed as inhibition of interaction with SMAC at 5 mM by fluorescence polarization assay relative to control. The essentials: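 Competitive FP assay: cIAP1-BIR3 (4 nM) with a 2 nM SMAC-derived FAM peptide tracer, AbuRPFK(5&6FAM)-amide. Compound was tested at 5 mM. Polarization was read at ex 485/em 538 nm and expressed as percent inhibition, mean of at least two runs.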
Baculoviral IAP repeat-containing protein 2 (Homo sapiens), sequence (Q13490 whole entry, the tested form may be a part): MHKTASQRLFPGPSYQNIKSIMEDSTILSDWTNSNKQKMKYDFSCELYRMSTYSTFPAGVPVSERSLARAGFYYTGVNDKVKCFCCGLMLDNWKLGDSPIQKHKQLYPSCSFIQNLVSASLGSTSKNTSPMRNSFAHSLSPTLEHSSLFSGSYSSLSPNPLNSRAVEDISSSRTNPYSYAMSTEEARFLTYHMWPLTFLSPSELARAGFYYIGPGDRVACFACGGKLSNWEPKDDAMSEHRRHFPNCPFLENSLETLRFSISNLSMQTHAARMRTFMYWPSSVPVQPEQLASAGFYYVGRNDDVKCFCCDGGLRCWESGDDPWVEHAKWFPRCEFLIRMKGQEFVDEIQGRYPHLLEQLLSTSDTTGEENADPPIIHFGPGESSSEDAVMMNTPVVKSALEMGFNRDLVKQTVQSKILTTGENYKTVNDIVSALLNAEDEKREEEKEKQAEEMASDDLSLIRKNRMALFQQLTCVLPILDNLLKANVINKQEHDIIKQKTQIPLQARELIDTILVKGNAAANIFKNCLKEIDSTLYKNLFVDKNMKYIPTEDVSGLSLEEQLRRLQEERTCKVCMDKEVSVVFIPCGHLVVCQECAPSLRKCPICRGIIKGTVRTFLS

For series [6], the system named is Mus musculus. The series is described as follows: Reduction of cIAP1 level in human MDA-MB-231 cells xenografted in Balb/c SCID mouse at 100 mg/kg, ip measured after 1 to 6 hrs by Western blot analysis relative to vehicle-treated control. In kind it is functional, organism-based. A digest of the protocol:
(§1)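 Male Balb/c scid mice bearing MDA-MB-231 tumors received a single 100 mg/kg i.p. dose in 10% DMSO/90% saline (freebase equivalent). Tumors were harvested at 1, 6 and 24 h and snap frozen. Lysates were ground under liquid nitrogen in Triton lysis buffer with NaF/Na3VO4, and equal protein was run on SDS-PAGE. Blots were probed for cIAP1, XIAP, cleaved PARP and cleaved caspase-3, with infrared detection; comparison against vehicle-dosed tumors.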

The test system of series [7] is Mus musculus. The series is described as follows: Reduction of cIAP1 level in human MDA-MB-231 cells xenografted in Balb/c SCID mouse at 100 mg/kg, ip measured after 1 hr by MSD plate-based method relative to vehicle-treated control. In kind it is functional, organism-based. Background: A xenograft is tissue or cells of one species grown in another, often human tumour cells in immunodeficient mice.

The test system of series [8] is Mus musculus. The series is described as follows: Reduction of cIAP1 level in human MDA-MB-231 cells xenografted in Balb/c SCID mouse at 100 mg/kg, ip measured after 24 hrs by Western blot analysis. In kind it is functional, organism-based. The essentials:
as §1

In series [9] the test system is Mus musculus. The series is described as follows: Reduction of XIAP level in human MDA-MB-231 cells xenografted in Balb/c SCID mouse at 100 mg/kg, ip measured after 1 to 24 hrs by Western blot analysis. In kind it is functional, organism-based. The essentials:
as §1

For series [10], the system named is Mus musculus. The series is described as follows: Increase in cleaved PARP level in human MDA-MB-231 cells xenografted in Balb/c SCID mouse at 100 mg/kg, ip measured after 1 to 24 hrs by Western blot analysis. In kind it is functional, organism-based. A digest of the protocol: as §1
Series [11] relates to Mus musculus. The series is described as follows: Increase in cleaved caspase-3 level in human MDA-MB-231 cells xenografted in Balb/c SCID mouse at 100 mg/kg, ip measured after 1 to 24 hrs by Western blot analysis. The format is functional, organism-based. The essentials:
as §1

The subject of series [12] is EVSA-T. The series is described as follows: cells. Conditions: Homo sapiens, 72 h.
Series [13] has as its system MDA-MB-231. The series is described as follows: cells. As to conditions: Homo sapiens, MDA-MB-231, 72 h.
Series [14] relates to HCT-116. The series is described as follows: cells. As to conditions: Homo sapiens, HCT-116, 72 h.
The test system of series [15] is MDA-MB-231. The series is described as follows: Antitumor activity against human MDA-MB-231 cells xenografted in Balb/c SCID mouse assessed as tumor growth inhibition at 100 mg/kg, ip bid measured every 3 days.
Series [16] has as its system Mus musculus. The series is described as follows: Toxicity in Balb/c SCID mouse xenografted with human MDA-MB-231 cells assessed as effect on body weight at 100 mg/kg, ip bid measured everyday during compound dosing. Conditions: in vivo.
In series [17] the target is T1, E3 ubiquitin-protein ligase XIAP. The series is described as follows: Antagonist activity at XIAP-BIR3 domain (unknown origin) assessed as inhibition of interaction with SMAC at 155 uM by fluorescence polarization assay relative to control.
Series [18] has as its target Baculoviral IAP repeat-containing protein 2 (Homo sapiens) (UniProt Q13490). The series is described as follows: Antagonist activity at cIAP1-BIR3 domain (unknown origin) assessed as inhibition of interaction with SMAC at 0.01 uM by fluorescence polarization assay relative to control.
In series [19] the target is T1, E3 ubiquitin-protein ligase XIAP. The series is described as follows: Antagonist activity at full-length FLAG-tagged XIAP (unknown origin) transfected in HEK293 cells assessed as inhibition of interaction with caspase 9 after 2 hrs by immunoprecipitation assay. In kind it is cell-based.
Series [20] has as its system MDA-MB-231. The series is described as follows: Antitumor activity against human MDA-MB-231 cells xenografted in Balb/c SCID mouse assessed as tumor growth inhibition at 100 mg/kg, po qd measured every 3 days. In kind it is functional, organism-based. A digest of the protocol: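 Balb/c scid mice were inoculated s.c. with 5 x 10^6 MDA-MB-231 cells and dosing began when group (n=8) mean tumor volume reached 100 mm³. Arms: 100 mg/kg i.p. b.i.d., 100 mg/kg p.o. q.d., or vehicle. Tumor volume (length x width x width x 0.5) measured every 3 days; body weight recorded daily.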

Series [21] deals with T1, E3 ubiquitin-protein ligase XIAP. As to conditions: 0.05 uM.

The inhibition is the relative decrease from the control value, in per cent. As usually defined, the EC50 is the midpoint of the concentration-response curve.

Calls of active or inactive are those of the source. The rule behind the calls is not given here.

T1 sequence (P98170 whole entry, the tested form may be a part): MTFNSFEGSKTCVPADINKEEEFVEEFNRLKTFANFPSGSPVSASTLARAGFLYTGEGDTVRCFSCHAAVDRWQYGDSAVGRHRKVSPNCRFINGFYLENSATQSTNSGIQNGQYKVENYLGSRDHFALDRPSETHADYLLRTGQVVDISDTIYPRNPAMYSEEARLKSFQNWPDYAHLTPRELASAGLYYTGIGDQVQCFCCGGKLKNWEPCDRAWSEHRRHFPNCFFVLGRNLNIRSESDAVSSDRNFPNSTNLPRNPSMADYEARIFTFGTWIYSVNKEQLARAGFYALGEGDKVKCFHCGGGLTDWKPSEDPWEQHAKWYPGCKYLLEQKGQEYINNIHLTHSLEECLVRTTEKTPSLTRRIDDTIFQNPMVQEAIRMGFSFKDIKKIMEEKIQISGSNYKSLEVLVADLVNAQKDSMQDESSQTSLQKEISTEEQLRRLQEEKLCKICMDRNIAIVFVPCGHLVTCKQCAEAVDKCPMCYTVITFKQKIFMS

`C[C@@H]1CN(CC(=O)N2CCc3ccc(N)cc32)CCN1`: the inhibition in [1] and in series [2] was 56% each time.
As to `C[C@@H]1CN(CC(=O)N2CCc3ccccc32)CCN1`, the inhibition in series [3] turned out to be 52%.
Consider `O=C(CN1CCNCC1)N1CCCCC1`, for which the inhibition in [4] turned out to be 38%; in [5] it was 16%.
On to `COC[C@H]1CN[C@H](C)CN1CC(=O)N1CC(C)(C)c2cnc(Cc3ccccc3)cc21`, for which the result in series [6], in series [7], in [10] and in series [11] was Active. In addition, the outcome in series [8] and in series [9] was inactive. Besides, the values for the EC50 in series [12], in series [13] and in series [14] were 100 nM, 590 nM and over 10 µM, respectively. Further, the TGI result in series [15] is “Active”. Further, the Activity result in series [16] is “Non-toxic”.
Consider `COc1ccc2c(c1)N(C(=O)CN1CCN[C@H](C)C1)CC2`, for which the inhibition in series [17] was 49%.
As for `Brc1cnn(C2CCNCC2)c1`, the inhibition in series [4] was determined as 33%; in series [5], 55%.
In the case of `CN[C@@H](C)C(=O)N[C@H]1CN(C(=O)CC(C)C)CC[C@H]2CC[C@@H](C(=O)NC(c3ccccc3)c3ccccc3)N2C1=O` [XEVINAPANT], the results for the inhibition in [18] and in series [21] were 98% and 70%, respectively. The EC50 in series [19] was 34 nM; in series [12] it was 2.1 nM; in series [13], 19 nM; in [14], over 10 µM. In series [20], the TGI entry was “Active”.
